Screening results deposited in PubChem BioAssay by several laboratories.
Only some compounds are listed: those with a hit (about 3.8% of all), similar ones and a draw of the others.
Yeast growth inh – chemicals that inhibit yeast BB579 growth in restrictive medium (lifespan-shortening candidates). hit rate 0.51% among 140,000. inhibition, % at 10 µM. S. cerevisiae BB579 growth, OD615, 48 h;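 active = inhibition above a set limit, 3 SD over the mean compound inhibition, cut at about 44% in these data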
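System: Saccharomyces cerevisiae DeaD strain BB579, replicative lifespan model yeast | Buffer or medium: Restrictive glucose-based CSMM-D medium | Times: 4 h preincubation and 48 h exposure at 30 °C | Detection: OD615 turbidity measurement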
Measles CPE – protection of cells from measles virus. Measles virus-infected cells, CPE protection, absorbance. protection (pct of control), % at 4 µM. hit rate 1.5% among 140,000. AID 841; in the data active = protection mostly above about 24%, no sharp cut-off; inactive = mostly below about 26%
RAM network inh – blocks the yeast RAM network; S. cerevisiae dse1pr::URA3 reporter, 5-FOA growth OD615, 2 d; analog-sensitive cbk1-as2 kinase mutant strain; inhibition, % at 50 µM; hit rate 1.8% among 190,000;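 active = inhibition above a set limit, 3 SD over mean compound inhibition, cut at about 8.4% in these data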;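 also: inhibition rescues growth on 5-FOA so higher OD means more RAM inhibition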
Yeast lifespan up – extends the lifespan of yeast | S. cerevisiae growth with nicotinamide, OD615; deaD strain in restrictive glucose medium | inhibition of the nicotinamide effect, % at 10 µM | hit rate 0.68% among 130,000;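 active = inhibition above a set limit, placed 3 SD over the median of all compounds, cut at about 26% in these data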
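Test system: DeaD-strain S. cerevisiae / Buffer or medium: restrictive glucose medium / Also added: nicotinamide 1.5 mM / Doses: one concentration, 10 µM, DMSO 0.25% / Schedule: 48 h at 30 °C / Signal: OD615 measurement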
Large screens that a line does not name were inactive.

CSc1nc(-c2ccc(Cl)cc2Cl)[nH]c(=O)c1C#N	Measles CPE 55
c1ccc2c(-c3cc(C4CCNCC4)[nH]n3)cccc2c1	none (no result: Yeast growth inh, Measles CPE, Yeast lifespan up)
CCNc1nc(SCCOc2ccc(Cl)cc2Cl)nc(N(C)C)n1	none (no result: Yeast growth inh, Measles CPE, Yeast lifespan up)
Cc1ccc2nc(-c3ccc(NS(=O)(=O)c4ccc(F)c(F)c4)cc3)sc2c1	Yeast growth inh 68
CN(C)S(=O)(=O)c1ccc(C(=O)Nc2cc(S(=O)(=O)Nc3ccccc3Cl)ccc2N2CCCCC2)cc1	RAM network inh 8.6
COc1cc2c(cc1OC)C(COc1ccc3c(C)cc(=O)oc3c1)N(C(=O)c1ccco1)CC2 (stereo not drawn)	none
O=C1CC(N2CCOCC2)C(=O)N1Cc1ccc(N2CCCC2=O)cc1 (stereo not drawn)	Measles CPE 42
Cc1ccccc1NC(=O)c1ccc(CN2CCC(Cc3ccccc3)CC2)cc1	Measles CPE 51
COc1ccc(NC(=O)c2ccc(-c3ccccc3Cl)o2)cc1	RAM network inh 8.7
CC1CCC2(CC1)NC(=O)N(Cc1cccc(C(F)(F)F)c1)C2=O (stereo not drawn)	none (no result: Yeast growth inh, Measles CPE, Yeast lifespan up)
O=C(N=Nc1c(O)n(Cc2ccccc2)c2ccccc12)c1ccc(O)cc1	none
Cc1ccc(CCNC(=O)C23CN(Cc4ccccc4)CC2C(c2ccc([N+](=O)[O-])cc2)=NO3)cc1 (stereo not drawn)	none
Cc1c(N=Cc2cc(Br)cc(Br)c2O)cccc1C(=O)O	Yeast growth inh 98
Cc1cc(NC(=S)N(CCCN2CCN(C)CC2)Cc2ccco2)ccc1Cl	none (no result: Yeast growth inh, Measles CPE, Yeast lifespan up)
CNC(=O)C1CC(=O)N(Cc2ccccc2)C(=Nc2ccc(OC)cc2)S1 (stereo not drawn)	none
O=C(COC(=O)c1ccccc1Cl)NC(=O)NCc1ccccc1	Measles CPE 68
COc1ccc(NC(=O)/C=C/c2cc(OC)c(OC)c(OC)c2)cn1	RAM network inh 9.0 (no result: Yeast growth inh, Measles CPE, Yeast lifespan up)
CC(=O)NCCn1c(SCc2ccc(C)cc2C)nc2ccccc2c1=O	none
CCOc1ccc(C(=O)NCC(=O)OC2CCOC2=O)cc1OCC (stereo not drawn)	Measles CPE 42.5
COc1ccc(C2CC(C(F)(F)F)n3ncc(C(=O)NCC4CCCO4)c3N2)cc1OC (stereo not drawn)	Measles CPE 32
COc1ccc(C(C)=O)cc1CSc1nnc(-c2ccc(Cl)cc2)n1-c1ccccc1	none
COc1ccccc1OCc1nnc(SCC(=O)c2cc(Cl)ccc2OC)o1	RAM network inh 9.5
Cc1cccc(C)c1N=Cc1c(O)n(-c2nccs2)c(=O)c2ccccc12	Yeast lifespan up 33
CCCSc1cc(=O)n(-c2ccc(F)cc2)nc1C(=O)OCC	none (no result: Yeast growth inh, Measles CPE, Yeast lifespan up)
CCCC1=C/C(=C/c2ccc(-c3ccccc3OC)o2)C(=O)O1	none
CCc1c(C(=O)NN2C(=O)C3CCCCC3C2=O)csc1C (stereo not drawn)	none
COc1ccc(N2Cc3cccc(C(=O)NC(C)CCc4ccco4)c3C2=O)cc1 (stereo not drawn)	none
Cc1c(OCc2ccc(C(=O)O)o2)ccc2c3c(c(=O)oc12)CCC3	RAM network inh 9.4
COc1cc(OC)cc(C(=O)N[C@H](C(=O)OCC(=O)N2CCc3ccccc32)C(C)C)c1	none (no result: Yeast growth inh, Measles CPE, Yeast lifespan up)
Cc1ccc(S(=O)(=O)N2CCC(C(=O)Nc3ccccc3N3CCCCC3)CC2)cc1	Measles CPE 34.0
COc1cccc(C(=O)NC(C)c2ccc(Br)cc2)c1 (stereo not drawn)	none
Cc1cccc(C(C)(C)C)c1OCCn1ccnc1	Measles CPE 26
CC1C/C(=N\NC(=O)c2ccc(NS(=O)(=O)c3ccc(Br)cc3)cc2)CC(C)(C)C1 (stereo not drawn)	none
CCCC(C)NC(=O)c1sc2nc3n(c(=O)c2c1C)CCC3 (stereo not drawn)	none (no result: Yeast growth inh, Measles CPE, Yeast lifespan up)
COc1ccccc1Nc1nc2ccc(C)cc2cc1C#N	none
O=C(O)c1ccccc1C(=O)NNc1ccc(Cl)cc1	Yeast growth inh 92.9
COc1ccc(-c2ccnc3c(C(=O)O)cnn23)cc1	none (no result: Yeast growth inh, Measles CPE, Yeast lifespan up)
COCCCNC(=S)N1CCCN(c2nc3cc(C)c(C)cc3cc2C#N)CC1	none (no result: Yeast growth inh, Measles CPE, Yeast lifespan up)
OCCCNc1nc(-c2ccc(Cl)cc2)nnc1-c1ccc(Br)cc1	none
CO/N=C/c1ccc(Oc2ccc(C)cc2)c([N+](=O)[O-])c1	none (no result: Yeast growth inh, Measles CPE, Yeast lifespan up)
Cc1ccc(C(=O)NC(C)c2ccc(F)cc2)cc1 (stereo not drawn)	none
Clc1ccc(OCc2nnc(-c3ccccc3Br)o2)cc1	none
O=C(N/N=C/c1ccc2c(c1)OCO2)c1ccccn1	Measles CPE 92
C=CCn1c(=O)c2c3c(sc2n2c(Nc4ccc(OC)cc4)nnc12)CCCC3	none
O=C(NCCCn1ccnc1)C(=O)c1c[nH]c2ccccc12	none (no result: Yeast growth inh, Measles CPE, Yeast lifespan up)
O=C(COc1ccc([N+](=O)[O-])cc1)N(Cc1ccccc1)Cc1ccccc1	Measles CPE 31.5, RAM network inh 11.0
CCn1c(SCC(=O)NCc2cccs2)nnc1-c1ccncc1	none
O=C(CSc1nc2ccc(Cl)cc2[nH]1)NCCc1ccccc1	Measles CPE 29
CN(C)c1ccc(NC(=O)CSc2nnc(-c3cccs3)n2Cc2ccco2)cc1	none
CCOC(=O)C1(CC2CC2)CCN(C(=O)c2cccnc2C)CC1	none (no result: Yeast growth inh, Measles CPE, Yeast lifespan up)
COc1ccc(CNC(=O)c2cc(-c3ccccc3OC)on2)cc1	RAM network inh 8.6
CC(C)Cn1c(=O)c(C(=O)Nc2cnccn2)c(O)c2ccccc21	Yeast lifespan up 68
Cc1cc(C)nc(Nc2n[nH]c(-c3ccc(N)cc3)n2)n1	Measles CPE 26
O=C(Nc1nc(-c2ccccn2)cs1)c1ccc(Br)s1	Yeast growth inh 99
O=C(Cc1ccccc1)NCC(=O)OCC(=O)c1ccc(Cl)c([N+](=O)[O-])c1	none
CCOC(=O)c1ccc2nc(NC(=O)C(C)C)sc2c1	none
CC1CCN(c2ccc(C(=O)NCc3ccco3)cc2[N+](=O)[O-])CC1	none
CN(C(=O)c1ccncc1)c1nnc(-c2cnccn2)s1	Measles CPE 32
CC1(C)CC(=O)C(C(C2=C(O)CC(C)(C)CC2=O)c2ccc([N+](=O)[O-])cc2)C(=O)C1 (stereo not drawn)	Yeast lifespan up 38 (no result: Measles CPE)
O=C(Nc1cc(C(F)(F)F)ccc1Cl)C(Sc1cccc[n+]1[O-])c1ccccc1 (stereo not drawn)	Yeast growth inh 93
O=c1c2ccccc2nnn1CSc1nc2ccccc2[nH]1	none
O=C(CN(c1ccc2c(c1)OCCO2)S(=O)(=O)c1ccccc1)NCc1ccc(Cl)cc1	none
CC(C)CCn1c(CN2CCN(Cc3ccccc3)CC2)nc2c1c(=O)[nH]c(=O)n2C	Measles CPE 41
CCOc1cc(/C=N/Nc2ccccc2Cl)ccc1OCC(=O)O	Yeast growth inh 96
COc1ccc(NC(=O)CC2SC(=N)N(c3ccccc3)C2=O)c(OC)c1 (stereo not drawn)	none (no result: Yeast growth inh, Measles CPE, Yeast lifespan up)
O=C(Nc1cc([N+](=O)[O-])ccc1N1CCCC1)c1ccco1	none (no result: Yeast growth inh, Measles CPE, Yeast lifespan up)
Cc1ccccc1CN(C)CC(=O)NC(C)CCc1ccccc1 (stereo not drawn)	none (no result: Yeast growth inh, Measles CPE, Yeast lifespan up)
O=C(/C=C/c1cc([N+](=O)[O-])ccc1OC(F)F)NCc1ccc(F)cc1	RAM network inh 8.7
COc1ccc(-c2cc(=O)c3cc(OC)ccc3o2)cc1	none (no result: Yeast growth inh, Measles CPE, Yeast lifespan up)
CCc1ccc2c(c1)C1(NN=C(c3cccc4ccccc34)S1)C(=O)N2 (stereo not drawn)	Yeast growth inh 66 (no result: Yeast lifespan up)
